# According to PubChem BioAssay AID504382 (The Scripps Research Institute Molecular Screening Center, 2011):
# In all, about 2,500 compounds went through this assay and about 460 (18%) were called active.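 The calls were made as follows: active = mean activation above a cutoff of low control average plus 3 SD from the earlier screen (cut at about 12% in these data); inactive = the rest.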 These entries were drawn from the full list.
# Test: compound fluorescence interference without thin filaments, confirmation, artefact control for cardiac RTF calcium sensitizer project, biochemical (AID 504382)
# Settings: IANBD fluorescence interference counterscreen, buffer, EC20 Ca2+; at 7.2 µM; hits give high values; scaled: EC20 calcium 0, EC100 calcium 100
# Procedure, shortened: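 Medium: MOPS buffer, 190 mM, with KCl, MgCl2, EGTA, NTA, DTT, pH 7.20; Dosing: one dose of 7.2 µM, 0.7% DMSO; Probe or stimulus: calcium at EC20 level, 0.472 mM final; Incubation: 15 min, 25 °C; Evaluation: compound fluorescence interference relative to control well signal range; Signal: fluorescence, 480/540 nm.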
row,SMILES,fluorescence artifact activation
1,CCOCCc1nnc(NC(=O)COC)s1,0.06% (inactive)
2,Cc1cccc(Nc2c([N+](=O)[O-])c(=O)oc3ccccc23)c1,7.76% (inactive)
3,CN1C(=O)NC(c2ccccc2[N+](=O)[O-])C2=C1CCCC2=O (stereo unspecified),0.1% (inactive)
4,CCC(CO)[n+]1c(C)cc(/C=C2\Sc3ccccc3N2Cc2ccccc2)cc1C (stereo unspecified),0.01% (inactive)
5,COc1ccc(CC(=O)NCc2csc(-c3cccs3)n2)cc1OC,0.03% (inactive)
6,CCOc1cc(/C=C2\NC(=O)NC2=O)cc([N+](=O)[O-])c1O,0.01% (inactive)
7,COc1ccc(CNc2nn[nH]n2)cc1OC,2.6% (inactive)
8,Cc1ccc(C(=O)N2C(=O)C(c3ccccc3)Oc3ccccc32)cc1 (stereo unspecified),0.42% (inactive)
9,COCCN=c1scc(-c2cc(OC)c(OC)c(OC)c2)n1/N=C/c1c(C)[nH]c2ccccc12,21.1% (active)
10,COc1ccc(N2CCN(C(=O)c3ccc(OCC4CCCO4)cc3)CC2)cc1 (stereo unspecified),23.9% (active)
11,O=C(O)C(c1ccccc1)N1C(=O)/C(=C\c2ccc(-c3ccc(Br)cc3)o2)SC1=S (stereo unspecified),68.3% (active)
12,NC(=O)CC(NC(=O)c1ccc(Br)cc1)c1ccc(N2CCN(c3ccc(F)cc3)CC2)c([N+](=O)[O-])c1 (stereo unspecified),13.7% (active)
13,COC(=O)c1cc(NC(=O)c2ccccc2)c(=O)oc1C/C=N\OCc1ccc(Cl)cc1Cl,0.01% (inactive)
14,COc1cc(/C=C/C(O)=C/C(=O)/C=C/c2ccc(O)cc2)ccc1O,0.51% (inactive)
15,COc1ccccc1C(=O)Nc1nnn(C)n1,-0.09% (inactive)
16,Cc1cn2c(N)c(C=C3C=C(Cl)C(=O)C(Cl)=C3)c(=O)nc2s1,4.46% (inactive)
17,COc1ccc(C2C(C(=O)c3cccs3)=C(O)C(=O)N2c2nncs2)cc1 (stereo unspecified),5.56% (inactive)
18,Cc1cc(C)c(C(N)=O)c(Nc2ccc(F)cc2)n1,0.09% (inactive)
19,Cn1cc(/C=C2\SC(=S)N(NC(=O)c3cccc(Cl)c3)C2=O)c2ccccc21,17% (active)

row,SMILES,fluorescence artifact activation
1,COc1ccc(C)cc1NC(=O)C12CCC(C)(C(=O)O1)C2(C)C (stereo unspecified),6.57% (inactive)
2,COCC(=O)NC1CCN(S(=O)(=O)c2cccc(C(C)=O)c2)CC1,3.2% (inactive)
3,Cn1c(-c2ccc(C=O)s2)nc2c3ccccc3c3ccccc3c21,5.75% (inactive)
4,CCOC(=O)C(C)Sc1nnc(Cc2cc(=O)[nH]c(=O)[nH]2)n1-c1ccc(Cl)cc1 (stereo unspecified),0.21% (inactive)
5,O=C(C1=NN(c2ccccc2)C2C(=O)N(c3ccccc3)C(=O)C12)c1ccccc1 (stereo unspecified),-0.1% (inactive)
6,O=C(O)c1ccc(O)c(O)c1,-0.01% (inactive)
7,CN1CCN(S(=O)(=O)c2cccc(C(=O)Oc3cccc(Br)c3)c2)CC1,0.74% (inactive)
8,O=C(NCCNC(=O)c1cccs1)c1ccco1,10.5% (inactive)
9,COc1ccc(Cl)cc1-c1nc(SCC(=O)NC(C)C)n[nH]1,0.53% (inactive)
10,O=C(CCC1CCCN(C(=O)c2ccncc2)C1)NCc1ccc(F)c(F)c1 (stereo unspecified),0.02% (inactive)
11,COc1ccc(N=Cc2cc3c(cc2O)OC(N)=C(C#N)C3c2ccccc2)cc1 (stereo unspecified),32.9% (active)
12,O=C(CC1C(=O)N(c2ccc(Cl)cc2)C(=S)N1CCc1ccncc1)Nc1ccc(F)cc1 (stereo unspecified),-0.02% (inactive)
13,Cc1cc(Cl)ccc1OCC(=O)NCCOc1nc(N2CCOCC2)nc(N2CCOCC2)n1,0.1% (inactive)
14,N#C/C(=C\N1CCN(Cc2ccc3c(c2)OCO3)CC1)c1nc2ccccc2s1,7.04% (inactive)
15,Cc1nn(-c2ccccc2)c(Cl)c1C(=O)NC1CCCCC1,4.56% (inactive)
16,O=C(NC(=S)NCCN1CCOCC1)c1ccc(F)cc1,21.2% (active)
17,Cc1n[nH]c(C)c1N1C(=O)c2cccc3c(N4CCCCCC4)ccc(c23)C1=O,0.08% (inactive)
18,CCOc1ccc(CCNC(=O)C2CCCN(S(=O)(=O)N3CCOCC3)C2)cc1OCC (stereo unspecified),-0.05% (inactive)
19,C=CCNc1nc2c(c(=O)[nH]c(=O)n2C)n1CCCc1ccccc1,-0.06% (inactive)

row,SMILES,fluorescence artifact activation
1,O=C(Nc1cc2c3c(c1)CC(=O)N3CCC2)C1CC1,0.03% (inactive)
2,O=C(Nc1ccc2c(c1)OCO2)c1ccc2c(c1)OCO2,8.95% (inactive)
3,CN1CCN(CCNC(=O)Nc2ccc(Cl)cc2)CC1,3.25% (inactive)
4,CC1=Nc2ccccc2/C1=C\c1nc(-c2ccc(C(F)(F)F)cc2)oc1O,-0.02% (inactive)
5,O=C(CCN1C(=O)/C(=C/c2ccccc2)SC1=S)NNC(=O)c1cccnc1,0.24% (inactive)
6,COc1ccccc1CNc1cc(C)ccc1C,415% (active)
7,N#C/C(=C\c1ccc(-c2ccccc2C(=O)O)o1)c1nc2ccccc2[nH]1,1.15% (inactive)
8,CC1=C(C)CC(C(=O)NNC(=O)c2cccc(Cl)c2)C(C(=O)O)C1 (stereo unspecified),-0.06% (inactive)
9,CCNc1nc(SCC(N)=O)nc2sc3c(c12)CCN(C)C3,0.22% (inactive)
10,Cc1cc(/C=N/NC(N)=S)c(O)c(/C=N/NC(N)=S)c1,181% (active)
11,CCN(CC)S(=O)(=O)c1ccc2[nH]cc(C(=O)NCCN3CCCCCC3)c(=O)c2c1,14.6% (active)
12,CCOC(=O)C1=C(C)N=c2s/c(=C\c3ccc(OCC(=O)O)cc3)c(=O)n2C1c1ccc(Cl)cc1 (stereo unspecified),0.05% (inactive)
13,CCCCNC(=O)COC(=O)c1c2c(nc3ccccc13)/C(=C\c1cccs1)CC2,1.6% (inactive)
14,COc1cc(/C=C2\N=C3CCCCCN3C2=O)ccc1O,-0.06% (inactive)
15,Cc1ccc(C(=O)NN2C(=O)/C(=C/c3cccn3C)SC2=S)cc1,4.27% (inactive)
16,Cc1ccc(/C=C2/NC(=O)N(Cc3ccccc3)C2=O)s1,0.01% (inactive)
17,O=C1c2cccc3c(O)ccc(c23)C(=O)N1Cc1ccccc1,11.9% (active)
18,COc1ncnc2c1NC1=C(S2)C(=NCCC(=O)O)CC(C)(C)C1,19.4% (active)
